Experimental data pooled from the literature.
Each line is one published result; the experiments were not run side by side.

Structure (SMILES)	species	sample	route	dose	notes	Tmax
CO[C@@H]1[C@H](OC(=O)N2CC(CCN3CCOCC3)C2)CC[C@]2(CO2)[C@H]1[C@@]1(C)O[C@@H]1CC=C(C)C	human	plasma	subcutaneous	0.2 mg	single dose, healthy volunteers	0.28 h
CC(C)(O)c1ccccc1-c1ccc2[nH]c(/C=C/c3ccc(C(F)(F)F)cc3)nc2c1	male human	plasma	oral	1 mg	single dose, fasted	4.44 h
CC(C)[C@H](N)C(=O)NCCCS(=O)(=O)O	human	plasma	oral	171 mg	multiple doses, twice daily, fasted	0.5 h
Nc1cc(C(F)(F)F)c(-c2cc(N3CCOCC3)nc(N3CCOCC3)n2)cn1	human	plasma	oral	50 mg/day	patients	1.02 h
CCc1nc2c(C)cc(N3CCN(CC(=O)N4CC(O)C4)CC3)cn2c1N(C)c1nc(-c2ccc(F)cc2)c(C#N)s1	human	plasma	oral	60 mg	fed, healthy volunteers	0.5 h
C[C@@H](Nc1cc(F)cc(F)c1)c1cc(C(=O)N(C)C)cc2c(=O)cc(N3CCOCC3)oc12	human	plasma	oral	300 mg	single dose, patients	1.21 h
CCc1nc(C(N)=O)c(Nc2ccc(N3CCC(N4CCN(C)CC4)CC3)c(OC)c2)nc1NC1CCOCC1	human	plasma	oral	300 mg	multiple doses, patients	6.93 h
C=CC(=O)N(C)CCOc1c(N)ncnc1-c1cc(F)cc(NC(=O)c2ccc(C3CC3)cc2F)c1C	human	blood	oral	60 mg	single dose, healthy volunteers	1.01 h
CC(C)n1cc(C#N)c2cc(-n3cc(C(=O)O)cn3)ccc21	human	plasma	oral	100 mg	single dose, fasted, healthy volunteers	3.5 h
O=C(O)C[C@H](O)C[C@H](O)/C=C/c1c(C2CC2)nc2ccccc2c1-c1ccc(F)cc1	human	plasma	oral	2 mg	single dose, fasted, healthy volunteers, tablet	1.17 h
C[C@@]1(c2cc(NC(=O)c3ccc(C#N)cn3)ccc2F)C=CSC(N)=N1	human	plasma	oral	3 mg	single dose	1.25 h
C#C[C@]1(COP(=O)(O)OP(=O)(O)OP(=O)(O)O)O[C@@H](n2cnc3c(N)nc(F)nc32)C[C@@H]1O	human	plasma	oral	400 mg	single dose	12.1 h
COc1ccc([C@@H]2CN(C(=O)[C@@H](O)CO)C[C@@]2(C)[C@@H](C)O)cc1OC1CN(c2ccc(C)cn2)C1	human	plasma	oral	20 mg	single dose, healthy volunteers	1.5 h
NS(=O)(=O)NCCNc1nonc1C(=NO)Nc1ccc(F)c(Br)c1	human	plasma	oral	400 mg	multiple doses, twice daily, steady state, patients	2 h
O=C(Nc1c(Cl)cncc1Cl)c1ccc(OC(F)F)c(OCC2CC2)c1	human	plasma	oral	0.375 mg	multiple doses, once daily	0.75 h
CCOc1ccc(Cc2cc([C@@H]3O[C@H](CO)[C@@H](O)[C@H](O)[C@H]3O)ccc2Cl)cc1	human	plasma	oral	10 mg	multiple doses, steady state	0.77 h
CCCCOC(=O)N1CCN(C(=O)[C@H](CP(=O)(O)O)NC(=O)c2cc(N3CC[C@H](OC)C3)nc(-c3ccccc3)n2)CC1	human	plasma	subcutaneous	8 mg	single dose	0.667 h
CS(=O)(=O)CCC#N	human	plasma	oral	1000 mg	multiple doses, once daily	2 h
Cn1cc(-c2ccc(S(=O)(=O)[C@@H]3C[C@@H](C(=O)NC4(C#N)CC4)N(C(=O)C4(C(F)(F)F)CC4)C3)c(C(F)(F)F)c2)cn1	human	plasma	oral	10 mg	single dose, fasted, healthy volunteers	4.5 h
Oc1cc(O)c2c(c1)O[C@@H](c1ccc(O)c(O)c1)[C@@H](O)C2	human	plasma	oral	30 mg	single dose	1 h
CC(C)(Sc1ccncc1-c1ccc(C#N)c2ccccc12)C(=O)O	male human	plasma	oral	20 mg	single dose, fasted, healthy volunteers	0.5 h
